Measured values as given in ChEMBL document CHEMBL4834416, “The Discovery of Novel ACA Derivatives as Specific TRPM2 Inhibitors that Reduce Ischemic Injury Both In Vitro and In Vivo” (J Med Chem, 2021).

Tests used:
Phospholipase A2 [1] = biological target: T1, Phospholipase A2 (Homo sapiens, UniProt P04054); experiment: Inhibition of PLA2 (unknown origin) using soybean phosphatidylcholine as substrate at 3 uM preincubated for 30 mins followed incubated for 60 mins after substrate addition by microplate reader relative to control
Procedure, shortened: (§1)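 PLA2 (4 μg/L in PBS) was preincubated 30 min at 37 °C with inhibitor in 125 mM Tris. Substrate was then added for 60 min: soybean phosphatidylcholine with Tris, CaCl₂, sodium deoxycholate and 0.5% Triton X-100. Liberated free fatty acids were quantified colorimetrically at OD550. Results are % inhibition versus enzyme without inhibitor, n = 3.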
Target sequence in this assay (P04054 23-148 limits assumed): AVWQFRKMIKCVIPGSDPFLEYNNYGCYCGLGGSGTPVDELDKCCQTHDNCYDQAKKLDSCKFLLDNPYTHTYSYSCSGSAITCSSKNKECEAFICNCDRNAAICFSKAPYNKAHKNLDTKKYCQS

Phospholipase A2 [2] = biological target: T1, Phospholipase A2; experiment: Inhibition of PLA2 (unknown origin) using soybean phosphatidylcholine as substrate preincubated for 30 mins followed incubated for 60 mins after substrate addition by microplate reader relative to control; procedure, shortened: as §1
Target sequence in this assay (P04054 whole entry): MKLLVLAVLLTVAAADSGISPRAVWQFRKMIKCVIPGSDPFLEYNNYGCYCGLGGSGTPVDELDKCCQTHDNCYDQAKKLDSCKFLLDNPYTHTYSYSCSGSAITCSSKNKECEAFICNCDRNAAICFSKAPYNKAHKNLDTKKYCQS

[3] = biological target: T2, Transient receptor potential cation channel subfamily M member 8 (Homo sapiens, UniProt Q7Z2W7); experiment: Inhibition of human TRPM8 expressed in HEK293T cells assessed as blocked of menthol-activated current at 3 uM by whole cell patch clamp electrophysiology relative to control; type: cell-based
T2 sequence (Q7Z2W7 whole entry, looked up, the tested form may be a part): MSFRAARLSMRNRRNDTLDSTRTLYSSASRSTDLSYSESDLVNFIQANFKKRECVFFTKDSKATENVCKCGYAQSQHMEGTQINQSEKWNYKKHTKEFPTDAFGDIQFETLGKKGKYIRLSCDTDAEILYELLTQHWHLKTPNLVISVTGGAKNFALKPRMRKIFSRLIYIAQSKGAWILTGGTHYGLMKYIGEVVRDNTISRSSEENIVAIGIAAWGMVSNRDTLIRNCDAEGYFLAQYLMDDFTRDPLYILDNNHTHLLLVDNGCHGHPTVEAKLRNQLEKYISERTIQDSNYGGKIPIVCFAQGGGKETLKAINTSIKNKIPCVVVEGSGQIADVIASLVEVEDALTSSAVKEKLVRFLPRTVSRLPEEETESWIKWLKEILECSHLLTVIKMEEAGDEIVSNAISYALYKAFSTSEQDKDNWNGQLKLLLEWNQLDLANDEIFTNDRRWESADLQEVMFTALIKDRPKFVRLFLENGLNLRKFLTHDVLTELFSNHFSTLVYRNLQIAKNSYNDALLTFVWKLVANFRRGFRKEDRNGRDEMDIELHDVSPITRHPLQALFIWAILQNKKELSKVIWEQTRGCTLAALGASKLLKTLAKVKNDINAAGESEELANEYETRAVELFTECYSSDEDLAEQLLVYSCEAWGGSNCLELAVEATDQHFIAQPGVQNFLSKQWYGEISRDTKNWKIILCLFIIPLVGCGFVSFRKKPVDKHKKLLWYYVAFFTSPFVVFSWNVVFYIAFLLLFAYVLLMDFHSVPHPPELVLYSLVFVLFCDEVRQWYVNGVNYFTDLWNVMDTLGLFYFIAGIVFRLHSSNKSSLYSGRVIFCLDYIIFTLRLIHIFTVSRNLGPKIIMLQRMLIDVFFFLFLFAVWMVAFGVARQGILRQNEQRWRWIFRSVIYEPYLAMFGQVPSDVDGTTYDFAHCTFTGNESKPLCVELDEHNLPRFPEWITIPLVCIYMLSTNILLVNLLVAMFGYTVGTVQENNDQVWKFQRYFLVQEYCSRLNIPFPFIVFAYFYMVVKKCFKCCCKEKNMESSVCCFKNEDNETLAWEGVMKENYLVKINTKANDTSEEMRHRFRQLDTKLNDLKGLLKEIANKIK
Procedure, shortened: (§2)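 Whole-cell patch clamp was run at room temperature on HEK293T cells transiently cotransfected with human TRPM8 plus GFP, 24–48 h before recording. ECS was 145 NaCl, 5.6 KCl, 2 MgCl₂, 1.2 CaCl₂, 10 HEPES, pH 7.2. Current was activated with 1 mM menthol, and compound was perfused at least 60 s after it stabilized. Inhibition was calculated relative to stable agonist current minus residual current; n = 3–6.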

Phospholipase A2 [4] = biological target: T1, Phospholipase A2; experiment: Inhibition of PLA2 (unknown origin) using soybean phosphatidylcholine as substrate at 10 uM preincubated for 30 mins followed incubated for 60 mins after substrate addition by microplate reader relative to control; procedure, shortened: as §1
Target sequence in this assay (P04054 23-148 limits assumed): as the sequence (P04054 23-148 limits assumed) above

[5] = biological target: Transient receptor potential cation channel subfamily M member 2 (Homo sapiens, UniProt O94759); experiment: Inhibition of human TRPM2 expressed in HEK293T cells assessed as suppression of H2O2-induced calcium flux at 1 uM measured after 30 mins by Fluo-3/AM assay; type: cell-based
Transient receptor potential cation channel subfamily M member 2, sequence (O94759 whole entry): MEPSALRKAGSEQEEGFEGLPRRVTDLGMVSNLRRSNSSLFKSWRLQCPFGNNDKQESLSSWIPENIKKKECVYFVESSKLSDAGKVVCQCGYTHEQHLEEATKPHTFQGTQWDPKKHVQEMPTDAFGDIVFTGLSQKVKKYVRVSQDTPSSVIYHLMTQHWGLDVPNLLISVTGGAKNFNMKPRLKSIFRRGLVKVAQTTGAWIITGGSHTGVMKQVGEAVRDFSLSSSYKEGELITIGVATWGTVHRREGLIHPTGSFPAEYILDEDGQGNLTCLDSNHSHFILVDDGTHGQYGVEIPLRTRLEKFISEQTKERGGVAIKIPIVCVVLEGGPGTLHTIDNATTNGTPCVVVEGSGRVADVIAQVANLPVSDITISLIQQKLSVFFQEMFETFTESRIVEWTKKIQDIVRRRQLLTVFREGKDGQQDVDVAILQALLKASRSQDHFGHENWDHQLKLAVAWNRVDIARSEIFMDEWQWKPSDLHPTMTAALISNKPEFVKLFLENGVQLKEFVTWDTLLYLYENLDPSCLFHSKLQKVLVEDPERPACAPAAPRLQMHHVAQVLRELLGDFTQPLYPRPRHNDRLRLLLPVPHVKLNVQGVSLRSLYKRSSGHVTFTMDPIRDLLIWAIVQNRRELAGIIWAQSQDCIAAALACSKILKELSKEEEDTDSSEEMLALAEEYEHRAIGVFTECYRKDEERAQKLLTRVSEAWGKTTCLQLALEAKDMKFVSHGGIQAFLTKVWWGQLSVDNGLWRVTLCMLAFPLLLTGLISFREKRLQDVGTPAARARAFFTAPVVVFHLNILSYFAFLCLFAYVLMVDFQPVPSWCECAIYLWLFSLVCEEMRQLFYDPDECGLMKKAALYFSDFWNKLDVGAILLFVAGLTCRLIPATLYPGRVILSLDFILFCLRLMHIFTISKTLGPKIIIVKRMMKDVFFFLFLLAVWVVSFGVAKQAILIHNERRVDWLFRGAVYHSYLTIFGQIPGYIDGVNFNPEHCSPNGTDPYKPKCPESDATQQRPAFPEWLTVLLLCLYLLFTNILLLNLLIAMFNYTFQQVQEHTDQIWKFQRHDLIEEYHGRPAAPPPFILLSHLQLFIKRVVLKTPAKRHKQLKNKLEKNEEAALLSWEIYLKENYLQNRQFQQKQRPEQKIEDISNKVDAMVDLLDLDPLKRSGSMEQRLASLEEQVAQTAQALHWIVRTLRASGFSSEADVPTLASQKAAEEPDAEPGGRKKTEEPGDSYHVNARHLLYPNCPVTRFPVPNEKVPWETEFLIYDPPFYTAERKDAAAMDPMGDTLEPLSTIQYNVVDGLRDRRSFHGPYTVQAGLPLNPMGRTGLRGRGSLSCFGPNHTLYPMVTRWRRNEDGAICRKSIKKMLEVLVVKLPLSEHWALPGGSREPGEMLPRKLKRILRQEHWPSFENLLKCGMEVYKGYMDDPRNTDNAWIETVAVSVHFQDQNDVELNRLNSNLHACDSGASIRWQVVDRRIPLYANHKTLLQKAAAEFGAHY

[6] = biological target: T2, Transient receptor potential cation channel subfamily M member 8; experiment: Inhibition of human TRPM8 expressed in HEK293T cells assessed as blocked of menthol-activated current at 10 uM by whole cell patch clamp electrophysiology relative to control; type: cell-based; procedure, shortened: as §2
SH-SY5Y = experiment: Cytotoxicity against human SH-SY5Y cells assessed as toxicity at 30 uM incubated for 24 hrs by CCK-8 assay; type: cell-based
Procedure, shortened: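 SH-SY5Y cells were seeded at 2 × 10⁴ per well and grown 12 h at 37 °C. They were then treated with compound (1–30 μM) under normoxic, normal-glucose conditions for 24 h. CCK-8 (10%) was added for 2 h at 37 °C and OD450 read. Viability was taken relative to untreated control after blank subtraction, with three replicate wells.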

CCCCCc1ccc(/C=C/C(=O)Nc2ccccc2C(=O)O)cc1
inhibition (Phospholipase A2 [1]): 23.4% | IC50 (Phospholipase A2 [2]): 22 µM | inhibition [3]: 39.3% | inhibition (Phospholipase A2 [4]): 40.4% | inhibition [5]: > 45% | inhibition [6]: 62.2% | Activity (SH-SY5Y): < 10%
